Reference: ChEMBL document CHEMBL1156595, “Studies on the antifungal properties of N-thiolated beta-lactams” (2008)
Values after ≈ are worked out from the molar mass of the structure shown. Active and inactive are the calls of the source. The calls are words filed in the database; no cut-off is given here.

Assays:
Candida albicans [1] = experiment: Antifungal activity against Candida albicans ATCC 2091 assessed as growth inhibition zone at 50 ug after 24 hrs by Kirby-Bauer agar diffusion assay; format: functional; settings: ATCC 2091, 24 h, read-out: IZ
Method in brief: (§1)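 Disk diffusion on yeast nitrogen base agar, swabbed with a McFarland 0.5 suspension in saline. 6 mm cellulose disks carried 10 µL of a 5 mg/mL CH2Cl2 stock (50 ug per disk), air-dried, three disks per plate. Plates were sealed and incubated 24 h at 37°C. Cleared inhibition zones were measured and averaged over triplicates.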

Candida tropicalis [2] = experiment: Antifungal activity against Candida tropicalis clinical isolate assessed as growth inhibition zone at 50 ug after 24 hrs by Kirby-Bauer agar diffusion assay; format: functional; settings: read-out: IZ; method in brief: as §1
Nakaseomyces glabratus [3] = experiment: Antifungal activity against Candida glabrata ATCC 15126 assessed as growth inhibition zone at 50 ug after 24 hrs by Kirby-Bauer agar diffusion assay; format: functional; settings: ATCC 15126, 24 h, read-out: IZ; method in brief: as §1
Kluyveromyces marxianus [4] = experiment: Antifungal activity against Candida kefyr ATCC 20409 assessed as growth inhibition zone at 50 ug after 24 hrs by Kirby-Bauer agar diffusion assay; format: functional; settings: ATCC 20409, 24 h, read-out: IZ; method in brief: as §1
Pichia kudriavzevii = experiment: Antifungal activity against Candida krusei ATCC 14243 assessed as growth inhibition zone at 50 ug after 24hrs by Kirby-Bauer agar diffusion assay; format: functional; settings: ATCC 14243, 24 h, read-out: IZ; method in brief: as §1
Clavispora lusitaniae [5] = experiment: Antifungal activity against Candida lusitaniae ATCC 34449 assessed as growth inhibition zone at 50 ug after 24 by Kirby-Bauer agar diffusion assay; format: functional; settings: read-out: IZ; method in brief: as §1
Candida parapsilosis [6] = experiment: Antifungal activity against Candida parapsilosis ATCC 22019 assessed as growth inhibition zone at 50 ug after 24 hrs by Kirby-Bauer agar diffusion assay; format: functional; settings: Lodderomyces parapsilosis, ATCC 22019, 24 h; read-out: IZ; method in brief: as §1
Cyberlindnera jadinii [7] = experiment: Antifungal activity against Candida utilis ATCC 29950 assessed as growth inhibition zone at 50 ug after 24 by Kirby-Bauer agar diffusion assay; format: functional; settings: Williopsis jadinii, read-out: IZ; method in brief: as §1
Candida albicans [8] = experiment: Antifungal activity against Candida albicans ATCC 2091 after 24 hrs by NCCLS M27-A2 method; format: functional; settings: ATCC 2091, 24 h
Method in brief: (§2)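 Broth dilution in yeast nitrogen broth. Lactam from a 1 mg/mL DMSO stock was serially diluted down to 0.125 ug/mL. Each tube got 1 uL of a 10^6 CFU/mL inoculum in sterile NaCl. Incubation was 24 or 48 h at 26°C or 37°C depending on strain. Growth was read by optical density. MIC was the lowest concentration inhibiting all growth, averaged over triplicates.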

Candida tropicalis [9] = experiment: Antifungal activity against Candida tropicalis clinical isolate after 24 hrs by NCCLS M27-A2 method; format: functional; method in brief: as §2
Nakaseomyces glabratus [10] = experiment: Antifungal activity against Candida glabrata ATCC 15126 after 24 hrs by NCCLS M27-A2 method; format: functional; settings: ATCC 15126, 24 h; method in brief: as §2
Kluyveromyces marxianus [11] = experiment: Antifungal activity against Candida kefyr ATCC 20409 after 24 hrs by NCCLS M27-A2 method; format: functional; settings: ATCC 20409, 24 h; method in brief: as §2
Clavispora lusitaniae [12] = experiment: Antifungal activity against Candida lusitaniae ATCC 34449 after 24 hrs by NCCLS M27-A2 method; format: functional; settings: ATCC 34449, 24 h; method in brief: as §2
Candida parapsilosis [13] = experiment: Antifungal activity against Candida parapsilosis ATCC 22019 after 24 hrs by NCCLS M27-A2 method; format: functional; settings: Lodderomyces parapsilosis, ATCC 22019, 24 h; method in brief: as §2
Cyberlindnera jadinii [14] = experiment: Antifungal activity against Candida utilis ATCC 29950 after 24 hrs by NCCLS M27-A2 method; format: functional; settings: Williopsis jadinii, ATCC 29950, 24 h; method in brief: as §2
Candida albicans [15] = experiment: Antifungal activity against Candida albicans ATCC 2091 after 48 hrs by NCCLS M27-A2 method; format: functional; settings: ATCC 2091, 48 h; method in brief: as §2
Candida tropicalis [16] = experiment: Antifungal activity against Candida tropicalis clinical isolate after 48 hrs by NCCLS M27-A2 method; format: functional; method in brief: as §2
Nakaseomyces glabratus [17] = experiment: Antifungal activity against Candida glabrata ATCC 15126 after 48 hrs by NCCLS M27-A2 method; format: functional; settings: ATCC 15126, 48 h; method in brief: as §2
Kluyveromyces marxianus [18] = experiment: Antifungal activity against Candida kefyr ATCC 20409 after 48 hrs by NCCLS M27-A2 method; format: functional; settings: ATCC 20409, 48 h; method in brief: as §2
Clavispora lusitaniae [19] = experiment: Antifungal activity against Candida lusitaniae ATCC 34449 after 48 hrs by NCCLS M27-A2 method; format: functional; settings: ATCC 34449, 48 h; method in brief: as §2
Candida parapsilosis [20] = experiment: Antifungal activity against Candida parapsilosis ATCC 22019 after 48 hrs by NCCLS M27-A2 method; format: functional; settings: Lodderomyces parapsilosis, ATCC 22019, 48 h; method in brief: as §2
Cyberlindnera jadinii [21] = experiment: Antifungal activity against Candida utilis ATCC 29950 after 48 hrs by NCCLS M27-A2 method; format: functional; settings: Williopsis jadinii, ATCC 29950, 48 h; method in brief: as §2
Saccharomyces cerevisiae = experiment: Antifungal activity against Saccharomyces cerevisiae in YM agar by agar dilution method; format: functional
Method in brief: (§3)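 Agar dilution MIC, run per NCCLS guidance. Medium was potato dextrose agar for A. niger and YM agar for S. cerevisiae.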

Aspergillus niger = experiment: Antifungal activity against Aspergillus niger in potato dextrose agar by agar dilution method; format: functional; method in brief: as §3
Candida albicans [22] = experiment: Antifungal activity against Candida albicans ATCC 2091 assessed as degradation of intracellular membrane at <5 ug/ml after 4 hrs by transmission electron microscopy; format: functional, organism-based
Candida albicans [23] = experiment: Antifungal activity against Candida albicans ATCC 2091 by […]; format: functional
Method in brief: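 Tube broth dilution in yeast nitrogen broth. Lactam was added from a 1 mg/mL DMSO stock and serially diluted down to 0.125 ug/mL in broth. Each tube was inoculated with 1 uL of a 10^6 CFU/mL fungal suspension in sterile NaCl and incubated 24 or 48 h at 26°C or 37°C, depending on strain. Growth was read by optical density. MIC is the lowest concentration inhibiting all growth, averaged over triplicates.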

## CO[C@H]1C(=O)N(SC)[C@H]1c1ccccc1Cl
Candida albicans [1]
  zone of inhibition at 50 µg/disc: 23 mm
Candida tropicalis [2]
  zone of inhibition at 50 µg/disc: 21 mm
Nakaseomyces glabratus [3]
  zone of inhibition at 50 µg/disc: 25 mm
Kluyveromyces marxianus [4]
  zone of inhibition at 50 µg/disc: 17 mm
Pichia kudriavzevii
  zone of inhibition at 50 µg/disc: 0 mm
Clavispora lusitaniae [5]
  zone of inhibition at 50 µg/disc: 20 mm
Candida parapsilosis [6]
  zone of inhibition at 50 µg/disc: 33 mm
Cyberlindnera jadinii [7]
  zone of inhibition at 50 µg/disc: 22 mm
Candida albicans [8]
  MIC: < 5 µg/mL
Candida tropicalis [9]
  MIC: 10 µg/mL (≈ 38.8 µM)
Nakaseomyces glabratus [10]
  MIC: 10 µg/mL (≈ 38.8 µM)
Kluyveromyces marxianus [11]
  MIC: 10 µg/mL (≈ 38.8 µM)
Clavispora lusitaniae [12]
  MIC: 10 µg/mL (≈ 38.8 µM)
Candida parapsilosis [13]
  MIC: < 5 µg/mL
Cyberlindnera jadinii [14]
  MIC: 10 µg/mL (≈ 38.8 µM)
Candida albicans [15]
  MIC: < 5 µg/mL
Candida tropicalis [16]
  MIC: 30 µg/mL (≈ 116 µM)
Nakaseomyces glabratus [17]
  MIC: 10 µg/mL (≈ 38.8 µM)
Kluyveromyces marxianus [18]
  MIC: 35 µg/mL (≈ 136 µM)
Clavispora lusitaniae [19]
  MIC: 15 µg/mL (≈ 58.2 µM)
Candida parapsilosis [20]
  MIC: < 5 µg/mL
Cyberlindnera jadinii [21]
  MIC: 15 µg/mL (≈ 58.2 µM)
Saccharomyces cerevisiae
  MIC: 32 µg/mL (≈ 124 µM)
Aspergillus niger
  MIC: 16 µg/mL (≈ 62.1 µM)
Candida albicans [22]
  Activity: Active

## Clc1ccccc1C(c1ccccc1)(c1ccccc1)n1ccnc1 [CLOTRIMAZOLE]
Candida albicans [23]
  MIC: 2 µg/mL (≈ 5.8 µM)
